# Source: ChEMBL document CHEMBL1158617, “New estrogenic compounds isolated from Broussonetia kazinoki” (Bioorg Med Chem Lett, 2010)
# The source made the active and inactive calls. No cut-off for these calls is given here.
# How the values were obtained:
# [1] = test system: MCF7; assay: Up-regulation of pS2 gene expression in human MCF7 cells at 10 uM after 24 hrs by RT-PCR analysis; assay type: functional, cell-based
# Method in brief: (§1)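 MCF-7 cells were treated 24 h with compounds at 10 µM. Steady-state mRNA levels were quantified by qPCR, with constitutive human β-actin mRNA as internal control, relative to untreated control.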
# [2] = test system: MCF7; assay: Down-regulation of ERalpha mRNA expression in human MCF7 cells at 10 uM after 24 hrs by RT-PCR analysis; assay type: functional, cell-based; method in brief: as §1
# [3] = molecular target: T1, Estrogen receptor beta (Homo sapiens, UniProt Q92731); assay: Displacement of [3H]17-beta-estradiol from human recombinant full length ERbeta
# Method in brief: (§2)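 Competitive ligand-binding assay with recombinant human ER-α or ER-β. Test compounds displace the labelled estrogen ligand, and IC50 is derived from the displacement curves.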
# [4] = molecular target: T2, Estrogen receptor (Homo sapiens) (UniProt P03372); assay: Displacement of [3H]17-beta-estradiol from human recombinant full length ERalpha relative to estradiol
# T2 sequence (whole entry): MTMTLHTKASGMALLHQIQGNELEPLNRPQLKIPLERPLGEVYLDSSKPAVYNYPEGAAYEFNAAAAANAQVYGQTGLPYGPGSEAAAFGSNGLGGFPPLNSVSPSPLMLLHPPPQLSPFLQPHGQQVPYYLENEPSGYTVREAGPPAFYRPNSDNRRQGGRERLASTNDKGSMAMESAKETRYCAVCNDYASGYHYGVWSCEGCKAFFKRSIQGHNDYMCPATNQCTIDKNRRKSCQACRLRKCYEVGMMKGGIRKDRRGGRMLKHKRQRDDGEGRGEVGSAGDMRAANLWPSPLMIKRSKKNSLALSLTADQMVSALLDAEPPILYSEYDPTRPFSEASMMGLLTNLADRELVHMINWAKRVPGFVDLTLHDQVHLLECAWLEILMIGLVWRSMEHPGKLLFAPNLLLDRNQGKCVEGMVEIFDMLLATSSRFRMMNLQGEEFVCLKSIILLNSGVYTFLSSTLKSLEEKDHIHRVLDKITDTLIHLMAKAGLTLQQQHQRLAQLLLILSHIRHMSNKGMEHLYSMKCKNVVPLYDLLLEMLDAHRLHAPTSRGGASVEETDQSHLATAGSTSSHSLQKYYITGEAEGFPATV
# Method in brief: (§3)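 Relative binding affinity is taken from the competitive binding IC50s against recombinant human ER-α or ER-β. RBA = 100 × IC50(E2)/IC50(compound).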
# [5] = molecular target: T1, Estrogen receptor beta; assay: Displacement of [3H]17-beta-estradiol from human recombinant full length ERbeta relative to estradiol; method in brief: as §3
# [6] = test system: MCF7; assay: Down-regulation of ERalpha mRNA expression in human MCF7 cells at 10 uM after 24 hrs by SDS PAGE and immunoblot analysis; assay type: functional, cell-based; conditions: in the assay text read “protein” for “mRNA”
# Method in brief: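 MCF-7 cells were treated 24 h with 10 µM compounds, with 10 nM E2 as reference. Total protein extracts were run on SDS–PAGE and immunoblotted with anti-ER-α and anti-β-actin antibodies. ER-α protein was compared with control.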
# [7] = test system: MCF7; assay: Up-regulation of progesterone receptor gene expression in human MCF7 cells at 10 uM after 24 hrs by RT-PCR analysis; assay type: functional, cell-based; method in brief: as §1
# [8] = molecular target: T3, Estrogen receptor (Homo sapiens, UniProt P03372); assay: Displacement of [3H]17-beta-estradiol from human recombinant full length ERalpha; method in brief: as §2
# T3 sequence (P03372 whole entry): T2 sequence (whole entry)
# [9] = organism: Homo sapiens; assay: Selectivity ratio of IC50 for human recombinant full length ERbeta to IC50 for human recombinant full length ERalpha
# [10] = molecular target: T1, Estrogen receptor beta; assay: Transactivation of human recombinant ERbeta expressed in african green monkey CV1 cells co-expressing ERE-Luc after 24 hrs by luciferase reporter gene assay; assay type: cell-based, CV-1
# Method in brief: (§4)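 CV-1 cells were transfected with an ERE-Luc reporter plus a hER-α or hER-β expression vector. Cells were incubated 24 h with compounds, then lysed, and luciferase expression was measured. Data are mean ± SD (n = 3), and EC50 comes from the dose-response.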
# [11] = molecular target: T3, Estrogen receptor; assay: Transactivation of human recombinant ERalpha expressed in african green monkey CV1 cells co-expressing ERE-Luc after 24 hrs by luciferase reporter gene assay; assay type: cell-based, CV-1; method in brief: as §4
# [12] = molecular target: T2, Estrogen receptor (Homo sapiens); assay: Transactivation of human recombinant ERalpha expressed in african green monkey CV1 cells co-expressing ERE-Luc after 24 hrs by luciferase reporter gene assay in presence of ER antagonist ICI 182780; assay type: functional, cell-based; conditions: CV-1
# T1 sequence (Q92731 whole entry): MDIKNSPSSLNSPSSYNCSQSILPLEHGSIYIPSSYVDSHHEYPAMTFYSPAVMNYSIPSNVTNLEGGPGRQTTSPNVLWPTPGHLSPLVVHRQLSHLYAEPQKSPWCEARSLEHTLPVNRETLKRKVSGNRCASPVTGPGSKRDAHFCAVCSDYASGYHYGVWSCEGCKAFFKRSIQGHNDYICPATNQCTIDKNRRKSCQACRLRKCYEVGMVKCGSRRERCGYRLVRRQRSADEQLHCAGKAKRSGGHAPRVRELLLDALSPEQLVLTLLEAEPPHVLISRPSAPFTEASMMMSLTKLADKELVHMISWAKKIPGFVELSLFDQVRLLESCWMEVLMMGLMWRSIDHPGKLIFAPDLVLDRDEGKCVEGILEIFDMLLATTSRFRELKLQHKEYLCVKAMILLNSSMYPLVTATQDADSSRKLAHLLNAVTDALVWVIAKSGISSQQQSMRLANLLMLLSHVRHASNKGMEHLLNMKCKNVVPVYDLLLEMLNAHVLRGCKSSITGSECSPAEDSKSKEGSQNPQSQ
IC50 [3] [µM],RBA [4] [%],RBA [5] [%],IC50 [8] [µM],Ratio IC50 [9],EC50 ([10]; cv-1),EC50 ([10]; read-out: EC50) [nM],EC50 ([11]; cv-1),EC50 ([11]; read-out: EC50) [nM],Activity [12],Structure (SMILES),Activity [1],Activity [2],Activity [6],Activity [7]
14.7,0.021,0.048,26.2,2.29,,,,,,Oc1ccc([C@H]2CCc3ccc(O)cc3O2)cc1 [TUPICHINOL C],Active,Active,Active,Active
41.7,0.01,0.017,57.2,1.7,,,,,,CC(C)=CCc1c([C@H]2CCc3ccc(O)cc3O2)ccc(O)c1O [KAZINOL U],Active,Active,Active,Active
96,0.004,0.007,151,1.75,,,,,,CC(C)=CCc1c([C@H]2CCc3ccc(O)cc3O2)cc(O)c(O)c1CC=C(C)C,Active,Active,Active,Active
1.8,0.069,0.394,8.1,5.71,Dose-dependent effect,530,Dose-dependent effect,1590,inactive,COc1ccc(CCCc2ccc(O)cc2)c(O)c1 [BROUSSONIN A],Active,Active,Active,Active
